Published values of several laboratories.
Compare with care: the assays were run in different laboratories.
Target: Mitogen-activated protein kinase kinase kinase 3 (MAP3K3, Homo sapiens, UniProt Q99759)
Sequence (Q99759 1-626, as in one of the studies): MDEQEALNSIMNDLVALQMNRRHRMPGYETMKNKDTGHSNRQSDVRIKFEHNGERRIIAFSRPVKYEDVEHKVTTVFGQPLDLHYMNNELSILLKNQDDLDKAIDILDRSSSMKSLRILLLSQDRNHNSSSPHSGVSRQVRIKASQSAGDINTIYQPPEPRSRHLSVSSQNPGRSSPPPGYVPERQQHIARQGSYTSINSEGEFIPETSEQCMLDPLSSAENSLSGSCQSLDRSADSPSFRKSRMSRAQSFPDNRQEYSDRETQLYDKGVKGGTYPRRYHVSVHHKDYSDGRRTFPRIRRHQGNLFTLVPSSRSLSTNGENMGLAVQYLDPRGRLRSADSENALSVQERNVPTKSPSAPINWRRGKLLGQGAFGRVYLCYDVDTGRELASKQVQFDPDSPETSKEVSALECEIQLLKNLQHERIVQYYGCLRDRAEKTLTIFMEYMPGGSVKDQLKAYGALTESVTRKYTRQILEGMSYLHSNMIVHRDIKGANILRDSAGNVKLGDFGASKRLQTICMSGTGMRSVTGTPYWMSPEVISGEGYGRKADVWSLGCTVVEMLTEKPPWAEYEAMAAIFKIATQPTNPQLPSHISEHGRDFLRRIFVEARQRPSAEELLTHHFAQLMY

Structure (SMILES) | read-out | mode | technique | concentration | measurement | value
CC(C)(C)c1nc(-c2cccc(NS(=O)(=O)c3c(F)cccc3F)c2F)c(-c2ccnc(N)n2)s1 | enzyme activity | inhibitor | radiometric | 1 µM | remaining activity | 96%
COc1cc2c(N3CCN(C(=O)Nc4ccc(OC(C)C)cc4)CC3)ncnc2cc1OCCCN1CCCCC1 | cell-free assay |  |  | 0.5 µM | remaining signal | 106%
c1cnn2ncc(-c3ccnc(N4CCC45COC5)n3)c2c1 | binding |  |  | 1 µM | remaining binding | 40%
O=C(NCc1ncc(C(F)(F)F)cc1Cl)c1ccc2c(c1)C1(CCS(=O)(=O)CC1)[C@H](C1CC1)N2S(=O)(=O)c1ccc(F)cc1 | cell-free assay |  | competition with immobilised ligand | 1 µM | remaining binding | 74%
N#CCCc1ccc2c(c1)-c1[nH]c3ccc([N+](=O)[O-])cc3c1CC(=O)N2 | cell-free assay |  |  | 0.5 µM | remaining signal | 83.3%
O=C(NS(=O)(=O)c1ccc(NCC2CCOCC2)c([N+](=O)[O-])c1)c1ccc(N2CCN(Cc3ccc(C(F)(F)F)cc3-c3ccc(Cl)cc3)CC2)cc1Oc1cnc2[nH]ccc2c1 | cell-free assay |  | competition with immobilised ligand | 1 µM | remaining binding | 82%
Cc1sc(C(=O)NC2COC2)cc1-n1cc(NC(=O)Nc2c(F)cccc2Cl)cn1 | enzyme activity | inhibitor |  | 10 µM | remaining activity | 113%
Nc1ncnc2occ(-c3ccc(NC(=O)Nc4cc(C(F)(F)F)ccc4F)cc3)c12 | cell-free assay | inhibitor |  | 20 µM | remaining signal | 4.3%
O=C(Nc1cnn(-c2csc(C(=O)NC3COC3)c2)c1)Nc1c(F)cccc1Cl | enzyme activity | inhibitor |  | 5 µM | remaining activity | 81.9%
C[C@@H]1CN(c2cc(-c3n[nH]c4ccc(OC5(C)CC5)cc34)ncn2)C[C@H](C)O1 | cell-free assay |  | competition with immobilised ligand | 0.1 µM | remaining binding | 64%
COc1cc(Cl)c(C(=O)N[C@@H](CN[C@H]2CC[C@@H](N)CC2)Cc2ccc(C#N)cc2)cc1-c1ccc(CN[C@H](C)c2ccc(C)cc2)o1 | enzyme activity | inhibitor |  | 1 µM | remaining activity | 95%
O=C1NC(=O)c2cc(Nc3ccc(F)cc3)c(Nc3ccc(F)cc3)cc21 | cell-free assay |  |  | 0.5 µM | remaining signal | 102%
C[C@H](c1ccc(F)cc1)N(Cc1cccc(C(=O)O)c1)C(=O)c1cnc2ccccc2c1 | cell-free assay |  | competition with immobilised ligand | 1 µM | remaining binding | 100%
CN1CC(Oc2cnc(C#N)cc2-c2ccn3nc(NC(=O)C4CC4)cc3c2)C1 | enzyme activity | inhibitor |  | 1 µM | inhibition | 3%
Cn1cc(Cl)c2c(Oc3c(F)cc(Nc4cc(Cl)nc(N)n4)cc3F)ccnc21 | cell-free assay |  | competition with immobilised ligand | 0.1 µM | remaining binding | 90%
COc1ccc(F)cc1C(=O)NCc1ccc(-c2nn([C@@H](C)C(F)(F)F)c(N)c2C(N)=O)cc1 | target engagement in cells | inhibitor | chemoproteomics | 10 nM | inhibition | 4.7%
